Experimental data taken from ChEMBL document CHEMBL1156036, “A class of novel N-(3S-1,2,3,4-tetrahydroisoquinoline-3-carbonyl)-L-amino acid derivatives: their synthesis, anti-thrombotic activity evaluation, and 3D QSAR analysis” (Eur J Med Chem, 2009).
pIC50: −log10 of the molar value. Square brackets hold non-standard residues; d marks the D form. Peptide text beside a SMILES is read from it. Tic = O=C(O)[C@@H]1Cc2ccccc2CN1

Tests used:
Type in all cases: functional
[1] = Antiplatelet aggregatory activity in pig […] assessed as inhibition of ADP-induced platelet aggregation; details: Sus scrofa
Outline: (§1)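 Pig blood spun 1000g 10 min for platelet-rich plasma, then 1500g 10 min for platelet-poor plasma; platelets adjusted to 2×10^8/ml with autologous PPP. Test agent in NS (final 100 to 0.001 μM) added to 0.5 ml plasma, then inducer in NS: PAF 0.1 μM, ADP 10 μM, AA 350 μM or thrombin 0.1 U/ml (final). Optical aggregometry, 37 °C, 5 min, six tubes.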

[2] = Antiplatelet aggregatory activity in pig […] assessed as inhibition of arachidonic acid-induced platelet aggregation; details: Sus scrofa; outline: as §1
[3] = Antiplatelet aggregatory activity in pig […] assessed as inhibition of platelet-activating factor-induced platelet aggregation; details: Sus scrofa; outline: as §1
[4] = Antiplatelet aggregatory activity in pig […] assessed as inhibition of thrombin-induced platelet aggregation; details: Sus scrofa; outline: as §1
Rattus norvegicus [5] = assay: Antithrombotic activity in Wistar rat assessed as reduction of wet thrombus weight at 5 umol/kg, iv after 15 mins
Outline: (§2)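 Male Wistar rats, 250-300 g, given agent dissolved in NS (kept on ice) intravenously; Aspirin 15 μmol/kg as reference, NS as vehicle. Pentobarbital sodium 80.0 mg/kg i.p. Arteriovenous shunt from right carotid artery to left jugular vein via polyethylene tube containing a thread; blood flowed 15 min; wet thrombus weighed, n = 12, mean ± SD.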

Rattus norvegicus [6] = species: Rattus norvegicus; assay: Ratio of compound antithrombotic potency to aspirin antithrombotic potency in Wistar rat assessed as reduction of wet thrombus weight
Rattus norvegicus [7] = assay: Antithrombotic activity in Wistar rat assessed as reduction of wet thrombus weight at 15 umol/kg, iv after 15 mins; outline: as §2
Rattus norvegicus [8] = assay: Antithrombotic activity in Wistar rat assessed as reduction of wet thrombus weight at 15 umol/kg, po after 15 mins
Rattus norvegicus [9] = assay: Antithrombotic activity in Wistar rat assessed as reduction of wet thrombus weight at 5 umol/kg, po after 15 mins
Outline: (§3)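 Oral dosing of male Wistar rats at 5, 1 or 0.2 μmol/kg in NS, or NS (0.6 ml) alone. Pentobarbital sodium 80.0 mg/kg ip; 30 min later vessels exposed. Weighed 6-cm thread in heparin-filled (50 IU/ml in NS) polyethylene tube linking carotid artery to jugular vein; 15 min flow; wet thrombus weight recorded, n = 12.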

Rattus norvegicus [10] = assay: Antithrombotic activity in Wistar rat assessed as reduction of wet thrombus weight at 1 umol/kg, po after 15 mins; outline: as §3
Rattus norvegicus [11] = assay: Antithrombotic activity in Wistar rat assessed as reduction of wet thrombus weight at 0.2 umol/kg, po after 15 mins; outline: as §3

pIC50 [1] | pIC50 [2] | pIC50 [3] | pIC50 [4] | Structure (SMILES) | Activity (Rattus norvegicus [5]) [mg] | Ratio (Rattus norvegicus [6]) | Activity (Rattus norvegicus [7]) [mg] | Activity (Rattus norvegicus [8]) [mg] | Activity (Rattus norvegicus [9]) [mg] | Activity (Rattus norvegicus [10]) [mg] | Activity (Rattus norvegicus [11]) [mg]
6.73 | 6.26 | 6.66 | 6.47 | O=C(O)[C@H](Cc1ccccc1)NC(=O)[C@@H]1Cc2ccccc2CN1 (H-[Tic]-Phe-OH) | 19.11 | >30 |  |  |  |  | 
6.27 | 6.35 | 6.03 | 6.18 | CC[C@H](C)[C@H](NC(=O)[C@@H]1Cc2ccccc2CN1)C(=O)O (H-[Tic]-Ile-OH) | 20.03 | >30 |  |  |  |  | 
6.32 | 6.41 | 5.94 | 6.01 | O=C(O)[C@H](Cc1ccc(O)cc1)NC(=O)[C@@H]1Cc2ccccc2CN1 (H-[Tic]-Tyr-OH) | 19.31 | >30 |  |  |  |  | 
6.32 | 6.54 | 5.79 | 6.34 | CC(C)C[C@H](NC(=O)[C@@H]1Cc2ccccc2CN1)C(=O)O (H-[Tic]-Leu-OH) | 20.23 | >30 |  |  |  |  | 
6.18 | 6.31 | 6.14 | 6.43 | O=C(O)[C@H](Cc1c[nH]cn1)NC(=O)[C@@H]1Cc2ccccc2CN1 (H-[Tic]-His-OH) | 20.86 | >30 |  |  |  |  | 
6.33 | 6.78 | 6.82 | 6.26 | NC(=O)C[C@H](NC(=O)[C@@H]1Cc2ccccc2CN1)C(=O)O (H-[Tic]-Asn-OH) | 20.24 | >30 |  |  |  |  | 
6.71 | 6.56 | 5.98 | 6.13 | NCCCC[C@H](NC(=O)[C@@H]1Cc2ccccc2CN1)C(=O)O (H-[Tic]-Lys-OH) | 21.28 | >30 |  |  |  |  | 
6.46 | 6.98 | 6.45 | 6.31 | C[C@H](NC(=O)[C@@H]1Cc2ccccc2CN1)C(=O)O (H-[Tic]-Ala-OH) | 21.4 | >30 |  |  |  |  | 
6.79 | 6.38 | 6.23 | 6.12 | C[C@@H](O)[C@H](NC(=O)[C@@H]1Cc2ccccc2CN1)C(=O)O (H-[Tic]-Thr-OH) | 21.25 | >30 |  |  |  |  | 
6.42 | 6.41 | 6.03 | 6.70 | CC(C)[C@H](NC(=O)[C@@H]1Cc2ccccc2CN1)C(=O)O (H-[Tic]-Val-OH) | 19.2 | >30 |  |  |  |  | 
6.41 | 6.38 | 6.03 | 6.08 | O=C(O)[C@H](CO)NC(=O)[C@@H]1Cc2ccccc2CN1 (H-[Tic]-Ser-OH) | 23.58 | >30 |  |  |  |  | 
6.26 | 6.34 | 6.02 | 6.06 | O=C(O)[C@@H]1Cc2ccccc2CN1 |  |  | 21.52 | 23.88 |  |  | 
6.91 | 6.44 | 5.87 | 6.30 | N=C(N)NCCC[C@H](NC(=O)[C@@H]1Cc2ccccc2CN1)C(=O)O (H-[Tic]-Arg-OH) | 18.73 | >30 |  |  | 19.01 | 24.38 | 29.11
6.64 | 6.34 | 6.11 | 6.41 | O=C(O)[C@H](CS)NC(=O)[C@@H]1Cc2ccccc2CN1 (H-[Tic]-Cys-OH) | 20.91 | >30 |  |  |  |  | 
6.63 | 6.31 | 6.86 | 6.03 | NC(=O)CC[C@H](NC(=O)[C@@H]1Cc2ccccc2CN1)C(=O)O (H-[Tic]-Gln-OH) | 22.08 | >30 |  |  |  |  | 
6.44 | 6.99 | 5.85 | 6.73 | O=C(O)[C@@H]1CCCN1C(=O)[C@@H]1Cc2ccccc2CN1 (H-[Tic]-Pro-OH) | 20.25 | >30 |  |  |  |  | 
6.32 | 6.45 | 6.75 | 6.26 | O=C(O)CC[C@H](NC(=O)[C@@H]1Cc2ccccc2CN1)C(=O)O (H-[Tic]-Glu-OH) | 19.69 | >30 |  |  |  |  | 
6.64 | 6.72 | 6.42 | 6.51 | CSCC[C@H](NC(=O)[C@@H]1Cc2ccccc2CN1)C(=O)O (H-[Tic]-Met-OH) | 21.74 | >30 |  |  |  |  | 
6.30 | 6.97 | 6.10 | 6.51 | O=C(O)CNC(=O)[C@@H]1Cc2ccccc2CN1 (H-[Tic]-Gly-OH) | 20.24 | >30 |  |  |  |  | 
 |  |  |  | CC(=O)Oc1ccccc1C(=O)O [ASPIRIN] |  |  | 27.6 |  |  |  | 
6.48 | 6.41 | 6.20 | 6.80 | O=C(O)C[C@H](NC(=O)[C@@H]1Cc2ccccc2CN1)C(=O)O (H-[Tic]-Asp-OH) | 21.67 | >30 |  |  |  |  | 
6.92 | 6.43 | 6.18 | 6.63 | O=C(O)[C@H](Cc1c[nH]c2ccccc12)NC(=O)[C@@H]1Cc2ccccc2CN1 (H-[Tic]-Trp-OH) | 21.3 | >30 |  |  |  |  | 
